Reference: ChEMBL document CHEMBL1153612, “Synthesis and antitumor activity of novel dithiocarbamate substituted chromones” (Eur J Med Chem, 2009)
Values belong to the compound of their own block, whether it stands above or below them.

Experiments:
[1] = Antiproliferative activity against human LM7 cells after 72 hrs by MTT assay; assay type: functional, cell-based; details: LM7, 72 h
How it was run: (§1)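 Cells seeded at 8000 per well in 96-well plates, exposed to compound for 72 h. MTT added at 0.5 mg/mL final and incubated 4 h. Formazan dissolved in DMSO, absorbance read at 570 nm. IC50 is the concentration giving 50% reduction in cell growth, reported as the mean of three repeated experiments.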

[2] = Cell cycle arrest in human MDA-MB-435S cells assessed as accumulation at G2/M phase at 0.12 uM after 48 hrs by flow cytometry; assay type: functional, cell-based
How it was run: (§2)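 Cells grown to about 70% confluence in 6-well plates, then treated with compound at three concentrations for 48 h. Cell-cycle phase distribution measured by flow cytometry (FACS).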

[3] = Cell cycle arrest in human MDA-MB-435S cells assessed as accumulation at G0/G1 phase at 0.12 uM after 48 hrs by flow cytometry; assay type: functional, cell-based; how it was run: as §2
[4] = Cell cycle arrest in human MDA-MB-435S cells assessed as accumulation at G2/M phase at 0.14 uM after 48 hrs by flow cytometry; assay type: functional, cell-based; how it was run: as §2
[5] = Cell cycle arrest in human MDA-MB-435S cells assessed as accumulation at S phase at 0.12 uM after 48 hrs by flow cytometry; assay type: functional, cell-based; how it was run: as §2
HEp-2 = experiment: Antiproliferative activity against human Hep2 cells after 72 hrs by MTT assay; assay type: functional, cell-based; details: HEp-2, 72 h; how it was run: as §1
SW480 [6] = experiment: Antiproliferative activity against human SW480 cells after 72 hrs by MTT assay; assay type: functional, cell-based; details: SW480, 72 h; how it was run: as §1
MCF7 = experiment: Antiproliferative activity against human MCF7 cells after 72 hrs by MTT assay; assay type: functional, cell-based; details: MCF7, 72 h; how it was run: as §1
[7] = Cell cycle arrest in human MDA-MB-435S cells assessed as accumulation at G0/G1 phase at 0.13 uM after 48 hrs by flow cytometry; assay type: functional, cell-based; how it was run: as §2
[8] = Antiproliferative activity against human MDA-MB-435S cells after 72 hrs by MTT assay; assay type: functional, cell-based; how it was run: as §1
HeLa = experiment: Antiproliferative activity against human HeLa cells after 72 hrs by MTT assay; assay type: functional, cell-based; how it was run: as §1
[9] = Cell cycle arrest in human MDA-MB-435S cells assessed as accumulation at G0/G1 phase at 0.14 uM after 48 hrs by flow cytometry; assay type: functional, cell-based; how it was run: as §2
[10] = Cell cycle arrest in human MDA-MB-435S cells assessed as accumulation at S phase at 0.13 uM after 48 hrs by flow cytometry; assay type: functional, cell-based; how it was run: as §2
[11] = Cell cycle arrest in human MDA-MB-435S cells assessed as accumulation at G2/M phase at 0.13 uM after 48 hrs by flow cytometry; assay type: functional, cell-based; how it was run: as §2
[12] = Cell cycle arrest in human MDA-MB-435S cells assessed as accumulation at S phase at 0.14 uM after 48 hrs by flow cytometry; assay type: functional, cell-based; how it was run: as §2
SW480 [13] = experiment: Cell cycle arrest in human SW480 cells assessed as accumulation at G2/M phase at 0.7 uM after 48 hrs by flow cytometry; assay type: functional; how it was run: as §2
SW480 [14] = experiment: Cell cycle arrest in human SW480 cells assessed as accumulation at G2/M phase at 1 uM after 48 hrs by flow cytometry; assay type: functional; how it was run: as §2
SW480 [15] = experiment: Cell cycle arrest in human SW480 cells assessed as accumulation at G2/M phase at 0.5 uM after 48 hrs by flow cytometry; assay type: functional; how it was run: as §2
SW480 [16] = experiment: Cell cycle arrest in human SW480 cells assessed as accumulation at S phase at 1 uM after 48 hrs by flow cytometry; assay type: functional; how it was run: as §2
SW480 [17] = experiment: Cell cycle arrest in human SW480 cells assessed as accumulation at G0/G1 phase at 0.7 uM after 48 hrs by flow cytometry; assay type: functional; how it was run: as §2
SW480 [18] = experiment: Cell cycle arrest in human SW480 cells assessed as accumulation at S phase at 0.5 uM after 48 hrs by flow cytometry; assay type: functional; how it was run: as §2
SW480 [19] = experiment: Cell cycle arrest in human SW480 cells assessed as accumulation at G0/G1 phase at 0.5 uM after 48 hrs by flow cytometry; assay type: functional; how it was run: as §2
SW480 [20] = experiment: Cell cycle arrest in human SW480 cells assessed as accumulation at G0/G1 phase at 1 uM after 48 hrs by flow cytometry; assay type: functional; how it was run: as §2
SW480 [21] = experiment: Cell cycle arrest in human SW480 cells assessed as accumulation at S phase at 0.7 uM after 48 hrs by flow cytometry; assay type: functional; how it was run: as §2

IC50 (SW480 [6]): 0.79 µM | IC50 (MCF7): 0.38 µM | IC50 (HeLa): 0.44 µM
Structure (SMILES): O=c1c(CSC(=S)N2CCCCC2)coc2ccc(Cl)cc12
IC50 [1]: 0.85 µM | Activity [2]: 13.9% | Activity [3]: 60.8% | Activity [4]: 24.9% | Activity [5]: 25.3% | IC50 (HEp-2): 0.28 µM | Activity [7]: 58.7% | IC50 [8]: 0.24 µM | Activity [9]: 41.6% | Activity [10]: 20.7% | Activity [11]: 20.6% | Activity [12]: 33.6%

IC50 (SW480 [6]): 0.69 µM | IC50 (MCF7): 1 µM | IC50 (HeLa): 9.8 µM
Structure (SMILES): O=c1c(Cl)c(CSC(=S)N2CCCCC2)oc2ccccc12
IC50 [1]: 3.3 µM | Activity (SW480 [13]): 27.96% | Activity (SW480 [14]): 39.27% | Activity (SW480 [15]): 27.77% | IC50 (HEp-2): 0.94 µM | Activity (SW480 [16]): 34.22% | IC50 [8]: 0.77 µM | Activity (SW480 [17]): 36.84% | Activity (SW480 [18]): 37.84% | Activity (SW480 [19]): 39.39% | Activity (SW480 [20]): 26.51% | Activity (SW480 [21]): 35.2%
